From ChEMBL document CHEMBL4052702 (Bioorg Med Chem Lett, 2017)

Columns and labels:
Homo sapiens [1] = species: Homo sapiens; experiment: Inhibition of HDAC in human HeLa-S3 cells lysates assessed as remaining enzyme activity at 1.25 x 10^-7 M pre-incubated for 15 mins before HDAC-Glo I/II substrate addition and measured after 30 mins post substrate addition; type: cell-free
Histone deacetylase 3 [2] = biological target: T1, Histone deacetylase 3 (Homo sapiens, UniProt O15379); experiment: Inhibition of HDAC3 (unknown origin) assessed as remaining enzyme activity at 0.025 uM by ELISA-based assay
In short: (§1)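 Isoform screen by ELISA-based HDAC activity assay against HDAC1, HDAC2, HDAC3 and HDAC6. Each analog was tested at one final concentration: 0.025, 0.125, 0.25 or 1.25 µM. Read-out is percent deacetylase activity remaining, given as the mean with standard error of at least two independent trials.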

Homo sapiens [3] = species: Homo sapiens; experiment: Inhibition of HDAC in human HeLa-S3 cells lysates assessed as remaining enzyme activity at 6.25 x 10^-8 M pre-incubated for 15 mins before HDAC-Glo I/II substrate addition and measured after 30 mins post substrate addition; type: cell-free
Homo sapiens [4] = species: Homo sapiens; experiment: Inhibition of HDAC in human HeLa-S3 cells lysates assessed as remaining enzyme activity at 5 x 10^-7 M pre-incubated for 15 mins before HDAC-Glo I/II substrate addition and measured after 30 mins post substrate addition; type: cell-free
[5] = biological target: T2, Protein deacetylase HDAC6 (Homo sapiens) (UniProt Q9UBN7); experiment: Inhibition of HDAC6 (unknown origin) assessed as remaining enzyme activity at 0.025 uM by ELISA-based assay; in short: as §1
T2 sequence (whole entry): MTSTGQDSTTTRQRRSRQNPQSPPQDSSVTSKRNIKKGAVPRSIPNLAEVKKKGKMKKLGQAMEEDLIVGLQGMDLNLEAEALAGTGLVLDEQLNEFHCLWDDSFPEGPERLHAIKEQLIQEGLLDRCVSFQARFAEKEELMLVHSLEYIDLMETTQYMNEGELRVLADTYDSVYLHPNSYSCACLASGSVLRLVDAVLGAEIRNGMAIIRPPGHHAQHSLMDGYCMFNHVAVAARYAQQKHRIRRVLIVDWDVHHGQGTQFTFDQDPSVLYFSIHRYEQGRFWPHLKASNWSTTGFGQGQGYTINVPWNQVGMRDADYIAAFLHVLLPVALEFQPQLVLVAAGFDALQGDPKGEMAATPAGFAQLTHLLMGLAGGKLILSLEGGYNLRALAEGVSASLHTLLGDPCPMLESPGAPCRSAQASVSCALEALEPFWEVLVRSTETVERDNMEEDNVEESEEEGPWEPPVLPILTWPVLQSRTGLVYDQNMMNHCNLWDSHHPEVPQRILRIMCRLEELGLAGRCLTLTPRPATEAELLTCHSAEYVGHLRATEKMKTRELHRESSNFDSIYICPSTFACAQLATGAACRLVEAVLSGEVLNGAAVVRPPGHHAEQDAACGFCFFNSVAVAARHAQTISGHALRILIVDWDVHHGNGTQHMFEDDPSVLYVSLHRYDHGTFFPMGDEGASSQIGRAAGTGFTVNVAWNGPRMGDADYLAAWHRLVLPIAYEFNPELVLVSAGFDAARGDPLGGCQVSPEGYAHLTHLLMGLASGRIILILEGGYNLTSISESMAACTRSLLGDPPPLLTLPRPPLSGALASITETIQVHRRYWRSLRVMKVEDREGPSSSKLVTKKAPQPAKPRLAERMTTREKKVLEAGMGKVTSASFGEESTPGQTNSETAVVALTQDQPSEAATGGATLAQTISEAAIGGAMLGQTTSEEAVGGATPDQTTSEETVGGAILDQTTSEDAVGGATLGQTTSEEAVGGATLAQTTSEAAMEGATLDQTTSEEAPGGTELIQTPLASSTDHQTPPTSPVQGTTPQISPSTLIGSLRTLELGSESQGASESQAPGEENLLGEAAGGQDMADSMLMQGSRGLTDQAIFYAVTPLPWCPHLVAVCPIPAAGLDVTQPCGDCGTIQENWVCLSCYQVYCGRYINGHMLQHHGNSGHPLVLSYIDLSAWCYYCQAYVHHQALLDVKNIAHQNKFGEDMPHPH

Homo sapiens [6] = species: Homo sapiens; experiment: Inhibition of HDAC in human HeLa-S3 cells lysates assessed as remaining enzyme activity at 2.5 x 10^-7 M pre-incubated for 15 mins before HDAC-Glo I/II substrate addition and measured after 30 mins post substrate addition; type: cell-free
Homo sapiens [7] = species: Homo sapiens; experiment: Inhibition of HDAC in human HeLa-S3 cells lysates assessed as remaining enzyme activity at 3.13 x 10^-8 M pre-incubated for 15 mins before HDAC-Glo I/II substrate addition and measured after 30 mins post substrate addition; type: cell-free
Histone deacetylase 2 [8] = biological target: T3, Histone deacetylase 2 (Homo sapiens, UniProt Q92769); experiment: Inhibition of HDAC2 (unknown origin) assessed as remaining enzyme activity at 0.025 uM by ELISA-based assay; in short: as §1
Histone deacetylase 1 [9] = biological target: T4, Histone deacetylase 1 (Homo sapiens, UniProt Q13547); experiment: Inhibition of HDAC1 (unknown origin) assessed as remaining enzyme activity at 0.025 uM by ELISA-based assay; in short: as §1
[10] = biological target: T2, Protein deacetylase HDAC6 (Homo sapiens); experiment: Inhibition of HDAC6 (unknown origin) assessed as remaining enzyme activity at 0.125 uM by ELISA-based assay; in short: as §1
Histone deacetylase 1 [11] = biological target: T4, Histone deacetylase 1; experiment: Inhibition of HDAC1 (unknown origin) assessed as remaining enzyme activity at 0.125 uM by ELISA-based assay; in short: as §1
Histone deacetylase 2 [12] = biological target: T3, Histone deacetylase 2; experiment: Inhibition of HDAC2 (unknown origin) assessed as remaining enzyme activity at 0.125 uM by ELISA-based assay; in short: as §1
Homo sapiens [13] = species: Homo sapiens; experiment: Inhibition of HDAC in human HeLa-S3 cells lysates assessed as remaining enzyme activity at 4 x 10^-6 M pre-incubated for 15 mins before HDAC-Glo I/II substrate addition and measured after 30 mins post substrate addition; type: cell-free
[14] = Inhibition of HDAC in human HeLa-S3 cells lysates pre-incubated for 15 mins before HDAC-Glo I/II substrate addition and measured after 30 mins post substrate addition; type: cell-based
Homo sapiens [15] = species: Homo sapiens; experiment: Inhibition of HDAC in human HeLa-S3 cells lysates assessed as remaining enzyme activity at 1 x 10^-6 M pre-incubated for 15 mins before HDAC-Glo I/II substrate addition and measured after 30 mins post substrate addition; type: cell-free
Homo sapiens [16] = species: Homo sapiens; experiment: Inhibition of HDAC in human HeLa-S3 cells lysates assessed as remaining enzyme activity at 8 x 10^-6 M pre-incubated for 15 mins before HDAC-Glo I/II substrate addition and measured after 30 mins post substrate addition; type: cell-free
Homo sapiens [17] = species: Homo sapiens; experiment: Inhibition of HDAC in human HeLa-S3 cells lysates assessed as remaining enzyme activity at 2 x 10^-6 M pre-incubated for 15 mins before HDAC-Glo I/II substrate addition and measured after 30 mins post substrate addition; type: cell-free
Histone deacetylase 3 [18] = biological target: T1, Histone deacetylase 3; experiment: Inhibition of HDAC3 (unknown origin) assessed as remaining enzyme activity at 0.125 uM by ELISA-based assay; in short: as §1

T3 sequence (Q92769 whole entry): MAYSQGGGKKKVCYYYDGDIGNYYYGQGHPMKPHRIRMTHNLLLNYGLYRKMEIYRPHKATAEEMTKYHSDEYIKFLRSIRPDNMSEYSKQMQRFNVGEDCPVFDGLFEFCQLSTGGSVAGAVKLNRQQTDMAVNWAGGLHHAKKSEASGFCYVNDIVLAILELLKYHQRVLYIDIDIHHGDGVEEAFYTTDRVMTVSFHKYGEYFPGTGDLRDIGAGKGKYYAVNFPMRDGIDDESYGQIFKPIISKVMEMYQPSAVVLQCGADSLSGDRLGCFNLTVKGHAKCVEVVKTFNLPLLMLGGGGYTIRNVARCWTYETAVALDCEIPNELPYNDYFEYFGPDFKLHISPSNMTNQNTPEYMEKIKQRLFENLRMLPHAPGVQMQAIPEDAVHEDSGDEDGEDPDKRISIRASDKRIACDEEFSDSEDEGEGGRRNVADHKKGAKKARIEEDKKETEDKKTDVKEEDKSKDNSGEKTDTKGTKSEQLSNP
T1 sequence (O15379 whole entry, canonical isoform): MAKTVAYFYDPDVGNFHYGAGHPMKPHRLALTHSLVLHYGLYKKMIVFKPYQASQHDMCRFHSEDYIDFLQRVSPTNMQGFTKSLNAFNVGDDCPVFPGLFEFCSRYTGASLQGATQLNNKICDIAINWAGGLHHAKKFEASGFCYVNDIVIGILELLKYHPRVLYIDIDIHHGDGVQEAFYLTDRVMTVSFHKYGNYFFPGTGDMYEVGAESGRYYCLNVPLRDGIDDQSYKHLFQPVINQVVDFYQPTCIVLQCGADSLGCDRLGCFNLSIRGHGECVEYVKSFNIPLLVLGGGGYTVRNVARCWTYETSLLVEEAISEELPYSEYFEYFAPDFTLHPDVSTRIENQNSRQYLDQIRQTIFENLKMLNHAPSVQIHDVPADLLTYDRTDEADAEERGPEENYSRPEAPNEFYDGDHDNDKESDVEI
T4 sequence (Q13547 whole entry): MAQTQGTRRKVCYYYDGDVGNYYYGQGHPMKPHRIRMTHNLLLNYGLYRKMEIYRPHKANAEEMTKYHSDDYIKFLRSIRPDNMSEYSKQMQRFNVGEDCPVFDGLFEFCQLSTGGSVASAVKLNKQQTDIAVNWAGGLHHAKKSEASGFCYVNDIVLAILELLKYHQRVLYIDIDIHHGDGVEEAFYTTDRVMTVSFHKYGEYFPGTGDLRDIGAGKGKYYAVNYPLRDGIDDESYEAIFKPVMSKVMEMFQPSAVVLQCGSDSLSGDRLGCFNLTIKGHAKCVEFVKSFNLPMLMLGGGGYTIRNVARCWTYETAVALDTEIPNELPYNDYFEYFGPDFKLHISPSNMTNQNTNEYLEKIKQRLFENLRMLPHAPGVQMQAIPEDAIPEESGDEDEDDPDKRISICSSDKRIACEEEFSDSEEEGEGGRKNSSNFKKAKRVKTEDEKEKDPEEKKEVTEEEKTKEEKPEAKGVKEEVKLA

Row | SMILES | Activity (Homo sapiens [1]) | Activity (Histone deacetylase 3 [2]) | Activity (Homo sapiens [3]) | Activity (Homo sapiens [4]) | Activity [5] | Activity (Homo sapiens [6]) | Activity (Homo sapiens [7]) | Activity (Histone deacetylase 2 [8]) | Activity (Histone deacetylase 1 [9]) | Activity [10] | Activity (Histone deacetylase 1 [11]) | Activity (Histone deacetylase 2 [12]) | Activity (Homo sapiens [13]) | IC50 [14] | Activity (Homo sapiens [15]) | Activity (Homo sapiens [16]) | Activity (Homo sapiens [17]) | Activity (Histone deacetylase 3 [18])
1 | CC(CCCC(=O)NO)CCC(=O)Nc1ccccc1 (centres undefined) | 44% | 80% | 68% | 14% | 63% | 15% | 85% | 81% | 67% | – | – | – | – | – | – | – | – | –
2 | O=C(CCCC(CCC(=O)Nc1ccccc1)c1ccccc1)NO (centres undefined) | – | – | – | 94% | – | – | – | – | – | 63% | 83% | 85% | 31% | 2200 nM | 74% | 15% | 53% | 86%
